Results published in the array DNA melting data of Ke et al. (doi:10.1101/2024.01.08.574731).

Key:
[1] = melting temperature; fluorescence melt of hairpins on a sequencing array, two-state fit, raised by 9.35 °C to match UV melts; conditions: sodium 0.088 M
Method in brief: (§1)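 Bootstrapped two-state fits yielded melting temperature and folding enthalpy for library hairpins. Cy3 fluorescence, with annealed Cy3 and quencher oligos, was imaged on a sequenced MiSeq flow cell in 50 mM Na-HEPES pH 8.0, 25 mM NaCl in 2.5 °C steps up to 60 °C, and normalised to pre-quench Cy3 and to control constructs. Four replicates were combined by inverse variance, and fitted temperatures were raised by 9.35 °C to match UV melts.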

[2] = folding enthalpy; higher = less favourable; fluorescence melt of hairpins on a sequencing array, two-state fit; conditions: sodium 0.088 M
Method in brief: as §1

| Sequence | Tm [1] [°C] | folding enthalpy [2] [kcal/mol] |
| --- | --- | --- |
| GCTGTCGGAAACGATGGC ((..(((....)))..)) | 47.8 | -33.5 |
| GATCAGGAAGCTGATC ((((((....)))))) | 53.9 | -34.2 |
| GGTTAGGGAAACCTAATC (.(((((....))))).) | 37.9 | -27.7 |
| GTTGACGGAAACGTCAAC (((((((....))))))) | 66.9 | -33.6 |
| GAAGCACGAAAGTGGTTC (((.(((....))).))) | 61.3 | -31.6 |
| GACAGTGGAAACACCATC ((..(((....)))..)) | 19.9 | -10.3 |
| GATCGTACAACGATC ((((((...)))))) | 56.5 | -37.4 |
| GGCGAGCGAAAGCTAGCC (((.(((....))).))) | 68.7 | -42.2 |
| GCCGCCGAAAGGCGTGGC ((((((....)))..))) | 60.1 | -12.6 |
| GATGCCGAAAGGCTGATC ((((((....)))..))) | 36.6 | -9.91 |
| GTAGCAGCGAAAGCTTAC (((..(((....)))))) | 26.8 | -10.3 |
| GATCCGGAATCGGATC ((((((....)))))) | 62 | -45.2 |
| GATAACGAAAGTTTATC ((((((....))).))) | 31.8 | -14.2 |
| GTAGGCGGAAACGTCTGC (.((.((....)).)).) | 41.6 | -23 |
| GCGGCGCCCCGC ((((....)))) | 52.7 | -16.4 |
| GCTTGCTCGAAAGAGAGC (((..(((....)))))) | 49.1 | -21.3 |
| GTATGCTCGAAAGAGTAC (((..(((....)))))) | 26.7 | -10.5 |
| GGATCAGGAAACTAATCC ((((.((....)).)))) | 26.2 | -12.9 |
| GGGAATACGAAAGTACCC (((..(((....)))))) | 33.9 | -23 |
| GAGAAAGGAAACTTTCCC (.(((((....))))).) | 25.1 | -12.3 |
| GAACGAGGAAACTCATTC (((.(((....))).))) | 24.8 | -15.5 |
| GACTAACGAAAGTTTGTC (((.(((....))).))) | 47 | -30.9 |
| GGTTGCACGAAAGTGACC (((..(((....)))))) | 34.2 | -11.2 |

| Sequence | Tm [1] [°C] | folding enthalpy [2] [kcal/mol] |
| --- | --- | --- |
| GATCCGGACACGGATC ((((((....)))))) | 66 | -43.2 |
| GAATAACGAAAGTTGTTC (((.(((....))).))) | 45.5 | -31 |
| GATCAAGGATTTGATC ((((((....)))))) | 49.1 | -29.8 |
| GGCCGGGCGAAAGCCGCC (((..(((....)))))) | 57.7 | -18.1 |
| GTGTCCGAAAGGAAGCAC ((((((....)))..))) | 38.6 | -19.2 |
| GATCTTATCGAAGATC ((((((....)))))) | 38.7 | -20.8 |
| GGCGACGAAAGTCTAGCC ((((((....)))..))) | 54.5 | -28.6 |
| GGCGGTACGAAAGTAGCC (((..(((....)))))) | 50.7 | -18.8 |
| CGGTCGGAAACGATTCCG ((((((....)))..))) | 43.9 | -19.8 |
| GTGGAAGGAAACTTTCGC (.(.(((....))).).) | 30 | -20 |
| GGGTTCGAAAGAAGCCCC ((((((....)))..))) | 55.3 | -20.9 |
| GCCTGGGGAAACCTGGGC (((..((....))..))) | 50.3 | -32.3 |
| GTACTCGAAAGAGATAC ((((((....))).))) | 34.5 | -18 |
| GTAAGGCGAAAGCCCTAC (((.(((....))).))) | 36 | -13.5 |
| GAAGTAGGAAACTACTCC (.(((((....))))).) | 32.5 | -11.4 |
| GCTCGCGAAAGCGATAGC ((((((....)))..))) | 50.3 | -14.4 |
| GCACGGCGAAAGCCTTGC (((.(((....))).))) | 54.2 | -54.8 |
| GATCTCGCTAGAGATC ((((((....)))))) | 67.6 | -43.5 |
| GATCCAGGCATGGATC ((((((....)))))) | 57.8 | -45.8 |
| GTGGGGACGAAAGTCCAC (((..(((....)))))) | 61.8 | -15.4 |
| GAGAGGCGAAAGCCCTC (((.(((....)))))) | 55.7 | -14.2 |
| GATCCTATATAGGATC ((((((....)))))) | 52.3 | -46.7 |
| GATCAAACGATTGATC ((((((....)))))) | 39.9 | -25.3 |

| Sequence | Tm [1] [°C] | folding enthalpy [2] [kcal/mol] |
| --- | --- | --- |
| GCGGGCGGAAACACCCGC (((((.(....).))))) | 60.5 | -44.2 |
| GGAACTGGAAACAGCTCC (((.(((....))).))) | 42.5 | -28.5 |
| GATCCTAAGGAGGATC ((((((....)))))) | 49.3 | -25.2 |
| GCGTCAATACGC ((((....)))) | 51.4 | -22.8 |
| GATCAGAGTCCTGATC ((((((....)))))) | 47.6 | -38.2 |
| GCCTACGAAAGTACGGC ((((((....))).))) | 51.5 | -28.8 |
| GAAAGCGAAAGCTCCTTC ((((((....)))..))) | 31.4 | -10.2 |
| GCTTTCACGAAAGTGAGC (((..(((....)))))) | 33.8 | -11.2 |
| GATCATATCGATGATC ((((((....)))))) | 47.4 | -34.3 |
| GATCAGTGCTCTGATC ((((((....)))))) | 52.1 | -26.4 |
| GATCAGTAAACTGATC ((((((....)))))) | 50.8 | -37.4 |
| GACGACGGAAACATCGTC (((((.(....).))))) | 45.7 | -34.2 |
| GATCCATTCATGGATC ((((((....)))))) | 59.5 | -43.5 |
| GTGGCGCGAAAGCGCAC (((.(((....)))))) | 57.6 | -8.04 |
| GAGTGTGGAAACACGTTC ((..(((....)))..)) | 42.9 | -12.2 |
| GTGATCGAAAGATCGCAC ((((((....)))..))) | 51.8 | -18.1 |
| GGCAGTGGAAACATTGCC ((((.((....)).)))) | 52.2 | -41.3 |
| CGAGCGGAAACGCTGTCG ((((((....)))..))) | 43 | -11.2 |
| GCCCACGAAAGTGAGGC ((((((....))).))) | 64 | -31.1 |
| GGTACCGAAAGGTAAACC ((((((....)))..))) | 40.5 | -16.2 |
| GATCCTGGTAAGGATC ((((((....)))))) | 65.8 | -41.8 |
| GTTCTGCGAAAGCACAAC (((.(((....))).))) | 33.3 | -12.6 |
| GTGGCCGAAAGGCCGCAC ((((((....)))..))) | 62.9 | -9.1 |

| Sequence | Tm [1] [°C] | folding enthalpy [2] [kcal/mol] |
| --- | --- | --- |
| GTAGTCGAAAGACGGTAC ((((((....)))..))) | 39.2 | -11.8 |
| GATCCCGGGGGGATC ((((((...)))))) | 61.6 | -35.4 |
| GATCTTTTACAAGATC ((((((....)))))) | 42.8 | -31.9 |
| GGAAACGAAAGTTATCC ((((((....))).))) | 31.9 | -12.1 |
| GAATTGGGAAACTGATTC ((((..(....)..)))) | 25.6 | -13.2 |
| GTCACCGAAAGGTTAGAC ((((((....)))..))) | 39.4 | -17.1 |
| GAAGATCCGAAAGGATTC (((..(((....)))))) | 31.3 | -12.6 |
| GGCGAGCGAAAGCTGCC (((.(((....)))))) | 66.9 | -27.6 |
| GTCGCACGAAAGTGGGAC (((.(((....))).))) | 67.4 | -38.5 |
| GATCCTTCCGAGGATC ((((((....)))))) | 53.1 | -43.5 |
| CTGAAGAAATTCAG (((((....))))) | 33.4 | -12.5 |
| GACTAGGGAAACCTGGTC (((.(((....))).))) | 46.7 | -35.7 |
| GATCCCTACTGGGATC ((((((....)))))) | 64.4 | -37.7 |
| GGATCACCGAAAGGTTCC (((..(((....)))))) | 30.3 | -13.1 |
| GAACCACCGAAAGGTTTC (((..(((....)))))) | 22.3 | -9.16 |
| GATCTACGCGTAGATC ((((((....)))))) | 55.5 | -52.1 |
| GTTGGAGGAAACTTCAAC ((((.((....)).)))) | 41.9 | -31.4 |
| GTGGAGGGAAACCTCTAC ((.((((....)))).)) | 46.7 | -25.7 |
| GAATCTGAAAAGATTC ((((((....)))))) | 49.8 | -36.8 |
| GTTATCGGAAACGATAGC (.(((((....))))).) | 43.4 | -21.5 |
| GCGTCGCCGAAAGGCCGC (((..(((....)))))) | 57.1 | -19.3 |
| GCGCGGCGAAAGCCCGGC ((..(((....)))..)) | 59.7 | -12.8 |
| GACATAACGAAAGTTGTC (((..(((....)))))) | 37.4 | -25 |
